The source made the active and inactive calls. The calls are words filed in the database; no cut-off is given here. Residues, ends and D or L forms follow the SMILES beside them.
Columns and labels:
HUVEC [1] = assay: Binding affinity to VEGFR in human HUVEC grown in serum deprived medium using fluorescein-labeled compound at 50 to 5000 nM after 5 mins by flow cytometry; assay type: cell-based
Method in brief: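 HUVECs (3 × 10^4/100 μL) were suspended in EBM-2 with 0.1% heparin and 0.1% BSA. They were incubated for 5 min at 4 C in the dark with fluorescein-labelled peptide (50, 500, 5000 nM). For competition, 500 nM labelled peptide was used with VEGF165 (0.05, 5, 500 nM). Cells were washed, resuspended in PBS and analysed by flow cytometry. A PE-conjugated anti-β-1 integrin antibody (1:100) was the technical control.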

HUVEC [2] = assay: Antagonist activity at VEGFR in human HUVEC grown in serum deprived medium assessed as inhibition of VEGF165-induced ERK1/2 phosphorylation at 50 nM after 15-30 mins by Western blot analysis; assay type: functional, cell-based
Method in brief: (§1)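 Serum-starved HUVECs in EBM-2 with 0.1% heparin and 0.1% BSA were treated at 37 C for 15 and 30 min with peptide, with or without VEGF165 (25 ng/mL). Total lysates (25 μg) were run on 12% SDS-PAGE and blotted for phospho-ERK1/2 and phospho-AKT. Total ERK1/2, AKT and GAPDH served as loading controls. Detection was by HRP secondary antibody and ECL.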

HUVEC [3] = assay: Antagonist activity at VEGFR in human HUVEC grown in serum deprived medium assessed as inhibition of VEGF165-induced AKT phosphorylation at 50 nM after 15-30 mins by Western blot analysis; assay type: functional, cell-based; method in brief: as §1
HUVEC [4] = assay: Induction of apoptosis in human HUVEC grown in serum deprived medium assessed as caspase 3 activity at 50 nM after 8 hrs by spectrofluorometry; assay type: functional, cell-based
Method in brief: (§2)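 Lysates of serum-deprived HUVECs (2 × 10^4 cells) were prepared in 50 mM Hepes, 1 mM DTT, 0.1 mM EDTA, 0.1% NP-40 and 0.1% CHAPS. Protein (20 μg) was incubated with 20 μM Ac-DEVD-AMC at 37 C for 3 h. Released AMC was read by spectrofluorometry at 380 nm excitation and 440 nm emission.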

HUVEC [5] = assay: Induction of apoptosis in human HUVEC grown in serum deprived medium at 12.5 nM after 24 hrs by annexin V/fluorescein isothiocyanate-based flow cytometry; assay type: functional, cell-based
A-375 [6] = assay: Antitumor activity against human A375 cells xenografted in athymic nude-Foxn1 nu/nu mouse assessed as tumor growth inhibition at 200 nM intratumorally administered for 15 days measured after 15 days relative to untreated control; assay type: functional
Method in brief: (§3)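 A375 cells (5 × 10^6 in 150 μL Hanks' solution) were injected subcutaneously on the back of 6-week-old female athymic nude-Foxn1nu/nu mice. After one week, mice were randomized (10/group) to PBS (100 μL) or peptide (200 nM), given intratumorally twice weekly. Tumours were measured by caliper and volume was calculated as V = (ab²)/2. Groups were compared by ANOVA.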

HUVEC [7] = assay: Inhibition of VEGF165-induced cell proliferation in human HUVEC grown in serum deprived medium at 50 nM after 24 hrs; assay type: functional, cell-based
Method in brief: (§4)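 HUVECs were seeded at 1200 cells/well and switched after 24 h to EBM-2 with 0.1% heparin and 0.1% BSA. They were treated with peptide, with or without VEGF165 (25 ng/mL), for 24 or 48 h at 37 C. DNA content was measured with CyQUANT NF reagent (1 h, 37 C) at 485 nm excitation. Quadruplicate samples were used, and values were expressed as percentage of proliferating cells.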

HUVEC [8] = assay: Inhibition of VEGF165 induced cell proliferation in human HUVEC grown in serum deprived medium at 50 nM after 48 hrs; assay type: functional, cell-based; method in brief: as §4
Endothelial cell = assay: Antiangiogenic activity against VEGF165-induced CD1 nude mouse endothelial cells at 200 nM after 21 days by FITC-based fluorescence microscopy
HUVEC [9] = assay: Induction of apoptosis in human HUVEC grown in serum deprived medium assessed as caspase 3 activity at 12.5 to 50 nM after 8 hrs by spectrofluorometry; assay type: functional, cell-based; method in brief: as §2
HUVEC [10] = assay: Inhibition of VEGF165-induced cell proliferation in human HUVEC grown in serum deprived medium at 12.5 to 50 nM after 24 hrs relative to acetyl-KQMYLELGYATIKWL-amide; assay type: functional; method in brief: as §4
HUVEC [11] = assay: Inhibition of VEGF165-induced cell proliferation in human HUVEC grown in serum deprived medium at 12.5 to 50 nM after 48 hrs; assay type: functional; method in brief: as §4
A-375 [12] = assay: Antitumor activity against human A375 cells xenografted in athymic nude-Foxn1 nu/nu mouse assessed as tumor growth inhibition at 200 nM intratumorally administered for 15 days measured after 15 days relative to acetyl-KQMYLELGYATIKWL-amide; assay type: functional; method in brief: as §3
A-375 [13] = assay: Antitumor activity against human A375 cells xenografted in athymic nude-Foxn1 nu/nu mouse assessed as inhibition of tumor angiogenesis measuring CD31 expression at 200 nM intratumorally administered for 7 days by immunohistochemical analysis; assay type: functional
Method in brief: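 Tumours from A375 xenografts in nude mice, treated intratumorally with peptide (200 nM) or PBS twice weekly, were excised after 1 week. They were formalin-fixed and cut into 5 μm paraffin sections. Sections were stained for CD31 by avidin-biotin peroxidase with diaminobenzidine and counterstained with hematoxylin.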

HUVEC [14] = assay: Antagonist activity at VEGFR in human HUVEC grown in serum deprived medium assessed as inhibition of VEGF165-induced ERK1/2 phosphorylation at 50 nM after 24 hrs by Western blot analysis; assay type: functional, cell-based
Method in brief: (§5)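 Whole-cell lysates (25 μg) were run on 12% SDS-PAGE and immunoblotted for phospho-ERK1/2 and phospho-RB. Total ERK1/2, RB and GAPDH were the loading controls. Read-out was ECL.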

HUVEC [15] = assay: Antagonist activity at VEGFR in human HUVEC grown in serum deprived medium assessed as inhibition of VEGF165-induced RB phosphorylation at 50 nM after 15-30 mins by Western blot analysis; assay type: functional, cell-based
HUVEC [16] = assay: Antagonist activity at VEGFR in human HUVEC grown in serum deprived medium assessed as inhibition of VEGF165-induced ERK1/2 phosphorylation at 12.5 nM after 24 hrs by Western blot analysis; assay type: functional, cell-based; method in brief: as §5
[17] = Half life of the compound; assay type: physicochemical
Method in brief: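 Peptide was diluted to a final 0.5 mg/mL in 25% (v:v) pooled human male AB serum at 37 C. Aliquots were taken at 0, 15, 30, 60, 90 and 120 min and at 24 h, centrifuged at 4 C and diluted to 0.1 mg/mL. Remaining intact peptide was quantified by RP-HPLC on a C18 column with 38–48% CH3CN (0.1% TFA) elution.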

[18] = Antiangiogenic activity against VEGF165-induced CD1 nude mouse endothelial cells at 200 nM after 21 days by FITC-based fluorescence microscopy
HUVEC [19] = assay: Antagonist activity at VEGFR in human HUVEC grown in serum deprived medium assessed as inhibition of VEGF165-induced RB phosphorylation at 50 nM after 15-30 mins by Western blot analysis

| SMILES | Activity (HUVEC [1]) | inhibition (HUVEC [2]) | inhibition (HUVEC [3]) | Activity (HUVEC [4]) | Activity (HUVEC [5]) | TGI (A-375 [6]) | inhibition (HUVEC [7]) | inhibition (HUVEC [8]) | Activity (Endothelial cell) | Activity (HUVEC [9]) | inhibition (INH) (HUVEC [10]) [%] | inhibition (INH) (HUVEC [11]) [%] | TGI (A-375 [12]) [%] | inhibition (INH) (A-375 [13]) [%] | inhibition (HUVEC [14]) | inhibition (HUVEC [15]) | inhibition (HUVEC [16]) | half-life [17] [h] | Activity [18] [%] | inhibition (HUVEC [19]) |
| --- | --- | --- | --- | --- | --- | --- | --- | --- | --- | --- | --- | --- | --- | --- | --- | --- | --- | --- | --- | --- |
| CC[C@H](C)[C@H](NC(=O)[C@@H](NC(=O)[C@H](C)NC(=O)[C@H](Cc1ccc(O)cc1)NC(=O)CNC(=O)[C@H](CC(C)C)NC(=O)[C@H](CCC(=O)O)NC(=O)[C@H](CC(C)C)NC(=O)[C@H](Cc1ccc(O)cc1)NC(=O)[C@H](CCSC)NC(=O)[C@H](CCC(N)=O)NC(=O)[C@H](CCCCN)NC(C)=O)[C@@H](C)O)C(=O)N[C@@H](CCCCN)C(=O)N[C@@H](Cc1c[nH]c2ccccc12)C(=O)N[C@@H](CC(C)C)C(N)=O (Ac-KQMYLELGYATIKWL-NH2) | inactive | inactive | inactive | inactive | inactive | inactive | inactive | inactive | inactive |  |  |  |  |  |  |  |  |  |  |  |
| CC[C@H](C)[C@H](NC(=O)CNC(=O)[C@H](CCCCN)NC(=O)[C@H](Cc1ccc(O)cc1)NC(=O)[C@H](C)NC(=O)[C@H](CC(C)C)NC(=O)[C@H](CCC(N)=O)NC(=O)[C@H](Cc1ccc(O)cc1)NC(=O)[C@H](CC(C)C)NC(=O)[C@H](CCC(=O)O)NC(=O)[C@H](CCSC)NC(=O)[C@H](Cc1c[nH]c2ccccc12)NC(=O)[C@@H](NC(=O)[C@H](CC(C)C)NC(=O)[C@H](CCCCN)NC(C)=O)[C@@H](C)O)C(N)=O (Ac-KLTWMELYQLAYKGI-NH2) | Active | Active | Active |  | Active | 36% |  |  |  | Active | 40 | >85 | 47 | 50 | Active | Active | Active | 1.5 | 85 | Active |
